Species: Mus musculus
Assay: Inhibition of nitric oxide (NO) production induced by interferon-gamma (IFN-gamma) in mouse macrophages; call rule not given here
Assay type: functional
Summary of the method: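 Primary peritoneal macrophages from female CD-1 mice (5–10 weeks), harvested four days after i.p. injection of 4% thioglycollate broth. Seeded at 2 × 10^5 cells/well and incubated 48 h with 20 ng/mL recombinant mouse IFN-γ plus compound in DMSO (final ≤0.1%), with DMSO controls. Nitrite in supernatant measured by Griess reaction at 550 nm in triplicate against sodium nitrite standard curve. IC50 is the average of two experiments.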

| SMILES | IC50 |
| --- | --- |
| C[C@@H]1CC[C@]2(C(=O)O)CC[C@]3(C)C(=CC(=O)[C@@H]4[C@@]5(C)C=C(C#N)C(=O)C(C)(C)[C@@H]5CC[C@]43C)C2[C@H]1C (stereo partly specified) | 800 nM |
| CC1(C)CC[C@]2(C=O)CC[C@]3(C)C(=CC(=O)[C@@H]4[C@@]5(C)C=CC(=O)C(C)(C)[C@@H]5CC[C@]43C)C2C1 (stereo partly specified) | 3800 nM |
| COC(=O)[C@]12CC[C@@H](C)[C@H](C)C1C1=CC(=O)[C@@H]3[C@@]4(C)C=C(C#N)C(=O)C(C)(C)[C@@H]4CC[C@@]3(C)[C@]1(C)CC2 (stereo partly specified) | 100 nM |
| COC(=O)[C@]12CCC(C)(C)CC1C1C(=O)C=C3[C@@]4(C)C=C(C=O)C(=O)C(C)(C)[C@@H]4CC[C@@]3(C)[C@]1(C)CC2 (stereo partly specified) | 100 nM |
| COC(=O)[C@]12CCC(C)(C)CC1C1C(=O)C=C3[C@@]4(C)C=C(C(N)=O)C(=O)C(C)(C)[C@@H]4CC[C@@]3(C)[C@]1(C)CC2 (stereo partly specified) | 100 nM |
| COC(=O)[C@]12CCC(C)(C)CC1C1=CC(=O)[C@@H]3[C@@]4(C)C=CC(=O)C(C)(C)[C@@H]4CC[C@@]3(C)[C@]1(C)CC2 (stereo partly specified) | 2800 nM |

Continued, values first:

| IC50 | SMILES |
| --- | --- |
| 8900 nM | COC(=O)[C@]12CC[C@@H](C)[C@H](C)C1C1=CC(=O)[C@@H]3[C@@]4(C)C=CC(=O)C(C)(C)[C@@H]4CC[C@@]3(C)[C@]1(C)CC2 (stereo partly specified) |
| > 40000 nM | CC(=O)OC[C@]12CCC(C)(C)CC1C1=CC(=O)[C@@H]3[C@@]4(C)C=CC(=O)C(C)(C)[C@@H]4CC[C@@]3(C)[C@]1(C)CC2 (stereo partly specified) |
| 1100 nM | CC1(C)CC[C@]2(C(=O)O)CC[C@]3(C)C(=CC(=O)[C@@H]4[C@@]5(C)C=CC(=O)C(C)(C)[C@@H]5CC[C@]43C)C2C1 (stereo partly specified) |
| 31000 nM | COC(=O)[C@]12CCC(C)(C)CC1C1=CC[C@@H]3[C@@]4(C)C=CC(=O)C(C)(C)[C@@H]4CC[C@@]3(C)[C@]1(C)CC2 (stereo partly specified) |
| 700 nM | COC(=O)[C@]12CCC(C)(C)CC1C1C(=O)C=C3[C@@]4(C)C=CC(=O)C(C)(C)[C@@H]4CC[C@@]3(C)[C@]1(C)CC2 (stereo partly specified) |
| 14000 nM | COC(=O)[C@]12CCC(C)(C)CC1C1C(=O)C[C@@H]3[C@@]4(C)C=CC(=O)C(C)(C)[C@@H]4CC[C@@]3(C)[C@]1(C)CC2 (stereo partly specified) |
| 3000 nM | CC1(C)CC[C@]2(CO)CC[C@]3(C)C(=CC(=O)[C@@H]4[C@@]5(C)C=CC(=O)C(C)(C)[C@@H]5CC[C@]43C)C2C1 (stereo partly specified) |

Species: Mus musculus
Assay: Evaluated for the inhibitory activity of (Nitric Oxide)NO production induced by interferon-gamma (IFN-gamma) in mouse macrophages(toxic to cells above 1 uM and is not active below 1 uM); Toxic
Assay type: functional, cell-based

| SMILES | IC50 |
| --- | --- |
| COC(=O)[C@]12CCC(C)(C)CC1C1=CC[C@@H]3[C@@]4(C)C=C(C=O)C(=O)C(C)(C)[C@@H]4CC[C@@]3(C)[C@]1(C)CC2 (stereo partly specified) | Toxic |

Species: Mus musculus
Assay: Evaluated for the inhibitory activity of (Nitric Oxide)NO production induced by interferon-gamma (IFN-gamma) in mouse macrophages( toxic to cells above 1 uM and is not active below 1 uM); Toxic
Assay type: functional, cell-based

| SMILES | IC50 |
| --- | --- |
| COC(=O)C1=C[C@]2(C)C3=CC(=O)C4C5CC(C)(C)CC[C@]5(C(=O)OC)CC[C@@]4(C)[C@]3(C)CC[C@H]2C(C)(C)C1=O (stereo partly specified) | Toxic |
| C[C@@H]1CC[C@]2(C(=O)O)CC[C@]3(C)C(=CC[C@@H]4[C@@]5(C)CC[C@H](O)C(C)(C)[C@@H]5CC[C@]43C)C2[C@H]1C (stereo partly specified) | Toxic |
